Assay results from different studies.
Protocols differ between the studies behind these lines.
Target: Kappa-type opioid receptor (OPRK1, Homo sapiens, UniProt P41145)

CN[C@]1(c2ccccc2Cl)CCCCC1=O
IC50 (ligand displacement, radioligand): 13000 nM

CCCO[C@@]12Cc3cc(-c4ccccc4)cnc3[C@@H]3Oc4c(O)ccc5c4[C@@]31CCN(CC1CC1)[C@@H]2C5
Ki (cell-free assay): 252 nM

Cc1cc(O)cc(C)c1C[C@H](N)C(=O)N1Cc2ccccc2CC1C(=O)NCC(=O)NC(Cc1ccc(Cl)cc1)C(=O)N(C)CCC[C@@]1(c2ccc(F)cc2)OCc2cc(C#N)ccc21 (stereo in doubt)
Ki (cell-free assay): 91 nM

Cc1ccccc1Cc1ccc2c(c1)CN(C(=O)[C@@H](N)Cc1c(C)cc(O)cc1C)CC2
Ki (ligand displacement, radioligand; cell membranes): 1.2 nM

COc1ncccc1-c1cnn2ccc(N3CCN(C(=O)OC(C)C)CC3)nc12
IC50 (cell-free assay): > 30000 nM

C[C@H]1[C@H]2Cc3ccc(O)cc3[C@]1(C)CCN2CC1CC1
Ki (cell-free assay): 0.95 nM

COC(=O)/C=C/C(=O)N[C@@H]1CC[C@@]2(O)[C@H]3Cc4ccc(O)c5c4[C@@]2(CCN3CC2CC2)[C@H]1O5
IC50 (ligand displacement, radioligand; cell membranes): 7.78 nM

COC(=O)C(c1ccccc1)C1CCCCN1 (stereo not shown)
IC50 (ligand displacement, radioligand): 6900 nM

Cc1cc(O)cc(C)c1C[C@H](N)C(=O)N1CCc2ccc(Cc3ccc(N)cc3)cc2C1
Ki (ligand displacement, radioligand; cell membranes): 91 nM

CC(CCc1ccc(O)cc1)NCCc1ccc(O)c(O)c1 (stereo not shown)
IC50 (ligand displacement, radioligand): 5300 nM

Cc1cc(O)cc(C)c1C[C@H](N)C(=O)N[C@H](C)C(=O)NCC(=O)N[C@@H](Cc1ccc(Cl)cc1)C(=O)N(C)CCC[C@@]1(c2ccc(F)cc2)OCc2cc(C#N)ccc21
Ki (cell-free assay): 37 nM

COc1ccc(C(=O)Nc2ccccc2CCC2CCCCN2C)cc1 (stereo not shown)
IC50 (ligand displacement, radioligand): 3600 nM

Cc1cc(O)cc(C)c1C[C@H](N)C(=O)N1CCc2ccc(Cc3cccc([N+](=O)[O-])c3)cc2C1
Ki (ligand displacement, radioligand; cell membranes): 2.5 nM
